# Results from ChEMBL document CHEMBL1122285, “New myocardial imaging agents: stabilization of radioiodine as a terminal vinyl iodide moiety on tellurium fatty acids” (J Med Chem, 1983).
# Tests used:
# Rattus norvegicus [1] = assay: Tested for distribution of radioactivity iodine 125 in heart of rat after 30 min of intravenous administration (value in parentheses indicates range); assay type: ADME, organism-based; settings: in vivo, 0.5 h
# Outline: (§1)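 Fischer 344 rats, four per time point, under ether anaesthesia. Each received ~8.6 μCi of 125I-labelled fatty acid (sp act ~20 mCi/mmol) by lateral tail vein in 0.5 mL 6% bovine serum albumin with 10% final ethanol, filtered before injection. Percent injected dose/g was calculated against injectate standards and reported as mean (range). Thyroid weight was taken as body weight × 7.5 mg/100 g.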
# Rattus norvegicus [2] = assay: Tested for distribution of radioactivity iodine 125 in heart of rat after 4 hours of intravenous administration; assay type: ADME, organism-based; settings: in vivo; outline: as §1
# Rattus norvegicus [3] = assay: Tested for distribution of radioactivity iodine 125 in heart of rat after 60 min of intravenous administration; assay type: ADME, organism-based; settings: in vivo, 1 h; outline: as §1
# Rattus norvegicus [4] = assay: Tested for distribution of radioactivity of iodine 125 in blood of rat after 2 hour of intravenous administration; assay type: ADME, organism-based; settings: in vivo; outline: as §1
# Rattus norvegicus [5] = assay: Tested for distribution of radioactivity of iodine 125 in blood of rat after 30 min of intravenous administration; assay type: ADME, organism-based; settings: in vivo, 0.5 h; outline: as §1
# Rattus norvegicus [6] = assay: Tested for distribution of radioactivity of iodine 125 in blood of rat after 4 hours of intravenous administration; assay type: ADME, organism-based; settings: in vivo; outline: as §1
# Rattus norvegicus [7] = assay: Tested for distribution of radioactivity of iodine 125 in blood of rat after 5 min of intravenous administration; assay type: ADME, organism-based; settings: in vivo; outline: as §1
# Rattus norvegicus [8] = assay: Tested for distribution of radioactivity of iodine 125 in blood of rat after 60 min of intravenous administration; assay type: ADME, organism-based; settings: in vivo, 1 h; outline: as §1
# Rattus norvegicus [9] = assay: Tested for distribution of radioactivity of iodine 125 in heart of rat after 5 min of intravenous administration; assay type: ADME, organism-based; settings: in vivo; outline: as §1
# Rattus norvegicus [10] = assay: Tested for distribution of radioactivity of iodine 125 in kidney of rat after 2 hours of intravenous administration; assay type: ADME, organism-based; settings: in vivo; outline: as §1
# Rattus norvegicus [11] = assay: Tested for distribution of radioactivity of iodine 125 in kidney of rat after 30 min of intravenous administration; assay type: ADME, organism-based; settings: in vivo, 0.5 h; outline: as §1
# Rattus norvegicus [12] = assay: Tested for distribution of radioactivity of iodine 125 in kidney of rat after 4 hours of intravenous administration; assay type: ADME, organism-based; settings: in vivo; outline: as §1
# Rattus norvegicus [13] = assay: Tested for distribution of radioactivity of iodine 125 in kidney of rat after 5 min of intravenous administration; assay type: ADME, organism-based; settings: in vivo; outline: as §1
# Rattus norvegicus [14] = assay: Tested for distribution of radioactivity of iodine 125 in liver of rat after 2 hr of intravenous administration; assay type: ADME, organism-based; settings: in vivo; outline: as §1
# Rattus norvegicus [15] = assay: Tested for distribution of radioactivity of iodine 125 in liver of rat after 30 min of intravenous administration; assay type: ADME, organism-based; settings: in vivo, 0.5 h; outline: as §1
# Rattus norvegicus [16] = assay: Tested for distribution of radioactivity of iodine 125 in liver of rat after 5 min of intravenous administration; assay type: ADME, organism-based; settings: in vivo; outline: as §1
# Rattus norvegicus [17] = assay: Tested for distribution of radioactivity of iodine 125 in liver of rat after 60 min of intravenous administration; assay type: ADME, organism-based; settings: in vivo, 1 h; outline: as §1
# Rattus norvegicus [18] = assay: Tested for distribution of radioactivity of iodine 125 in thyroid of rat after 30 min of intravenous administration; assay type: ADME, organism-based, Thyroid gland; settings: in vivo, 0.5 h; outline: as §1
# Rattus norvegicus [19] = assay: Tested for distribution of radioactivity of iodine 125 in thyroid of rat after 4 hr of intravenous administration; assay type: ADME, organism-based, Thyroid gland; settings: in vivo; outline: as §1
# Rattus norvegicus [20] = assay: Tested for distribution of radioactivity of iodine 125 in thyroid of rat after 5 min of intravenous administration; assay type: ADME, organism-based, Thyroid gland; settings: in vivo; outline: as §1
# Rattus norvegicus [21] = assay: Tested for distribution of radioactivity of iodine 125 in thyroid of rat after 60 min of intravenous administration; assay type: ADME, organism-based, Thyroid gland; settings: in vivo, 1 h; outline: as §1
# Rattus norvegicus [22] = assay: Tested for distribution of radioactivity of iodine 125 in lungs of rat after 2 hours of intravenous administration; assay type: ADME, organism-based, Lung; settings: in vivo; outline: as §1
# Rattus norvegicus [23] = assay: Tested for distribution of radioactivity of iodine 125 in lungs of rat after 30 min of intravenous administration; assay type: ADME, organism-based, Lung; settings: in vivo, 0.5 h; outline: as §1
# Rattus norvegicus [24] = assay: Tested for distribution of radioactivity of iodine 125 in lungs of rat after 5 min of intravenous administration; assay type: ADME, organism-based, Lung; settings: in vivo; outline: as §1
# Rattus norvegicus [25] = assay: Tested for distribution of radioactivity of iodine 125 in lungs of rat after 60 min of intravenous administration; assay type: ADME, organism-based, Lung; settings: in vivo, 1 h; outline: as §1
# Rattus norvegicus [26] = assay: Tested for distribution of radioactivity of iodine 125 in thyroid of rat after 2 hr of intravenous administration; assay type: ADME, organism-based, Thyroid gland; settings: in vivo; outline: as §1
# Rattus norvegicus [27] = assay: Tested for distribution of radioactivity of iodine 125 in liver of rat after 4 hr of intravenous administration; assay type: ADME, organism-based; settings: in vivo; outline: as §1
# Rattus norvegicus [28] = assay: Tested for distribution of radioactivity in heart of rat after 2 hours of intravenous administration; assay type: ADME, organism-based; settings: in vivo; outline: as §1
# [29] = Tested for distribution of radioactivity of iodine 125 in kidney of rat after 60 min of intravenous administration; assay type: ADME; settings: in vivo, 1 h; outline: as §1
smiles,measurement,setting,value
O=C(O)CCCCC[Te]CCCCCCCCC/C=C/I,Injected dose/g,Rattus norvegicus [1],2.78%
same,Injected dose/g,Rattus norvegicus [2],2.37%
same,Injected dose/g,Rattus norvegicus [3],2.96%
same,Injected dose/g,Rattus norvegicus [4],0.23%
same,Injected dose/g,Rattus norvegicus [5],0.22%
same,Injected dose/g,Rattus norvegicus [6],0.27%
same,Injected dose/g,Rattus norvegicus [7],0.26%
same,Injected dose/g,Rattus norvegicus [8],0.22%
same,Injected dose/g,Rattus norvegicus [9],3.47%
same,Injected dose/g,Rattus norvegicus [10],0.88%
same,Injected dose/g,Rattus norvegicus [11],0.89%
same,Injected dose/g,Rattus norvegicus [12],0.77%
same,Injected dose/g,Rattus norvegicus [13],1.05%
same,Injected dose/g,Rattus norvegicus [14],4.78%
same,Injected dose/g,Rattus norvegicus [15],5.63%
same,Injected dose/g,Rattus norvegicus [16],6.18%
same,Injected dose/g,Rattus norvegicus [17],5.33%
same,Injected dose/g,Rattus norvegicus [18],13.5%
same,Injected dose/g,Rattus norvegicus [19],69.8%
same,Injected dose/g,Rattus norvegicus [20],8.54%
same,Injected dose/g,Rattus norvegicus [21],22.2%
same,Injected dose/g,Rattus norvegicus [22],1%
same,Injected dose/g,Rattus norvegicus [23],0.96%
same,Injected dose/g,Rattus norvegicus [24],1.29%
same,Injected dose/g,Rattus norvegicus [25],1%
same,Injected dose/g,Rattus norvegicus [26],43.8%
same,Injected dose/g,Rattus norvegicus [27],4.4%
same,Injected dose/g,Rattus norvegicus [28],2.86%
same,Injected dose/g,[29],0.95%
